Results taken from ChEMBL document CHEMBL1240400, “Comparative in vitro activities of nemonoxacin (TG-873870), a novel nonfluorinated quinolone, and other quinolones against clinical isolates” (2010).

Columns and labels:
Format in all cases: functional
Staphylococcus aureus [1] = assay: Antibacterial activity against methicillin susceptible Staphylococcus aureus by broth dilution method
Staphylococcus aureus [2] = assay: Antibacterial activity against ciprofloxacin susceptible and methicillin resistant Staphylococcus aureus by broth dilution method
Summary of the method: (§1)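 Clinical isolates tested by CLSI broth microdilution in panels holding serial twofold drug dilutions in cation-adjusted Mueller-Hinton broth. Final inoculum 5 × 10^5 CFU/ml was made from a 0.5 McFarland suspension. Plates were incubated overnight at 35°C in ambient air, and the MIC was read as the lowest concentration inhibiting growth. Quality control strains were included in each run.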

Staphylococcus aureus [3] = assay: Antibacterial activity against ciprofloxacin and methicillin resistant Staphylococcus aureus by broth dilution method; summary of the method: as §1
Staphylococcus = assay: Antibacterial activity against methicillin resistant coagulase negative Staphylococcus by broth dilution method
[4] = tested on: Staphylococcus epidermidis; assay: Antibacterial activity against methicillin resistant coagulase negative Staphylococcus epidermidis by broth dilution method
Enterococcus faecalis [5] = assay: Antibacterial activity against Enterococcus faecalis by broth dilution method
Enterococcus faecalis [6] = assay: Antibacterial activity against vancomycin resistant Enterococcus faecalis by broth dilution method
Enterococcus faecium [7] = assay: Antibacterial activity against Enterococcus faecium by broth dilution method; summary of the method: as §1
Enterococcus faecium [8] = assay: Antibacterial activity against vancomycin resistant Enterococcus faecium by broth dilution method; summary of the method: as §1
Escherichia coli [9] = assay: Antibacterial activity against ciprofloxacin resistant Escherichia coli by broth dilution method; summary of the method: as §1
Escherichia coli [10] = assay: Antibacterial activity against ciprofloxacin susceptible Escherichia coli by broth dilution method
Summary of the method: (§2)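 Broth microdilution per CLSI in panels spanning a dilution range of each agent. Cation-adjusted Mueller-Hinton broth, final inoculum 5 × 10^5 CFU/ml from a 0.5 McFarland suspension. Incubated overnight at 35°C in ambient air, with quality control strains in each run. MIC reported; values at or below the lowest concentration tested are given as that concentration.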

Klebsiella pneumoniae = assay: Antibacterial activity against Klebsiella pneumoniae by broth dilution method; summary of the method: as §2
Enterobacter cloacae = assay: Antibacterial activity against Enterobacter cloacae by broth dilution method
Proteus mirabilis = assay: Antibacterial activity against Proteus mirabilis by broth dilution method
Citrobacter freundii = assay: Antibacterial activity against Citrobacter freundii by broth dilution method; summary of the method: as §2
Streptococcus pneumoniae [11] = assay: Antibacterial activity against Levofloxacin susceptible Streptococcus pneumoniae by broth dilution method
Summary of the method: (§3)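 Streptococcus pneumoniae clinical isolates tested by CLSI broth microdilution. A 0.5 McFarland suspension was diluted into Mueller-Hinton broth with 3% lysed horse blood, then tested against serial drug dilutions. Plates were incubated overnight at 35°C in ambient air, and the MIC was read as the lowest inhibitory concentration. Quality control strains were included in each run.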

Streptococcus pneumoniae [12] = assay: Antibacterial activity against Levofloxacin resistant Streptococcus pneumoniae by broth dilution method; summary of the method: as §3
Streptococcus pyogenes = assay: Antibacterial activity against Streptococcus pyogenes by broth dilution method
Summary of the method: (§4)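 Streptococci were tested by CLSI broth microdilution in Mueller-Hinton broth with 3% lysed horse blood, seeded from a 0.5 McFarland suspension. Incubated overnight at 35°C in ambient air, with quality control strains in each run. MIC taken over a per-agent dilution range.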

Streptococcus agalactiae = assay: Antibacterial activity against Streptococcus agalactiae by broth dilution method; summary of the method: as §4
Streptococcus viridans = assay: Antibacterial activity against Streptococcus viridans by broth dilution method; summary of the method: as §4
Acinetobacter baumannii = assay: Antibacterial activity against Acinetobacter baumannii by broth dilution method; summary of the method: as §2
Pseudomonas aeruginosa = assay: Antibacterial activity against Pseudomonas aeruginosa by broth dilution method
Haemophilus influenzae = assay: Antibacterial activity against Haemophilus influenzae by broth dilution method
Summary of the method: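 Broth microdilution per CLSI using Haemophilus Test Medium broth, seeded from a 0.5 McFarland suspension. Incubated overnight at 35°C in ambient air, with quality control strains in each run. MIC read against a tested dilution range; values at the low limit are given as the lowest concentration.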

Neisseria gonorrhoeae [13] = assay: Antibacterial activity against ciprofloxacin resistant Neisseria gonorrhoeae isolates by broth dilution method
Summary of the method: (§5)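 Neisseria gonorrhoeae clinical isolates tested by CLSI broth microdilution in Mueller-Hinton broth with 3% lysed horse blood, inoculated from a 0.5 McFarland suspension. Plates were incubated overnight at 35°C in 5% CO2, and the MIC was read as the lowest inhibitory concentration. Quality control strains were included in each run.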

Neisseria gonorrhoeae [14] = assay: Antibacterial activity against levofloxacin resistant Neisseria gonorrhoeae isolates by broth dilution method; summary of the method: as §5
Neisseria gonorrhoeae [15] = assay: Antibacterial activity against moxifloxacin resistant Neisseria gonorrhoeae isolates by broth dilution method; summary of the method: as §5

Question: How did the MIC50 (Staphylococcus aureus [1]) turn out when COc1c(N2C[C@@H](C)C[C@H](N)C2)ccc2c(=O)c(C(=O)O)cn(C3CC3)c12.O=C(O)CC(O)C(=O)O [NEMONOXACIN MALIC ACID] was run?
Answer: 0.03 µg/mL

Question: What about the MIC90 (Staphylococcus aureus [1]) of the same compound?
Answer: 0.12 µg/mL

Question: And the MIC50 (Staphylococcus aureus [2])?
Answer: 0.03 µg/mL

Question: And the MIC90 (Staphylococcus aureus [2])?
Answer: 0.06 µg/mL

Question: What about the MIC50 (Staphylococcus aureus [3]) of the same compound?
Answer: 1 µg/mL

Question: What about the MIC90 (Staphylococcus aureus [3]) of the same compound?
Answer: 1 µg/mL

Question: What about the MIC50 (Staphylococcus) of the same compound?
Answer: 0.12 µg/mL

Question: What about the MIC90 (Staphylococcus) of the same compound?
Answer: 0.5 µg/mL

Question: What about the MIC50 [4] of the same compound?
Answer: 0.12 µg/mL

Question: What about the MIC90 [4] of the same compound?
Answer: 0.5 µg/mL

Question: What about the MIC50 (Enterococcus faecalis [5]) of the same compound?
Answer: 0.25 µg/mL

Question: What about the MIC90 (Enterococcus faecalis [5]) of the same compound?
Answer: 4 µg/mL

Question: What about the MIC50 (Enterococcus faecalis [6]) of the same compound?
Answer: 0.25 µg/mL

Question: What about the MIC90 (Enterococcus faecalis [6]) of the same compound?
Answer: 4 µg/mL

Question: What about the MIC50 (Enterococcus faecium [7]) of the same compound?
Answer: 4 µg/mL

Question: What about the MIC90 (Enterococcus faecium [7]) of the same compound?
Answer: 8 µg/mL

Question: What about the MIC50 (Enterococcus faecium [8]) of the same compound?
Answer: 4 µg/mL

Question: And the MIC90 (Enterococcus faecium [8])?
Answer: 8 µg/mL

Question: What about the MIC50 (Escherichia coli [9]) of the same compound?
Answer: > 16 µg/mL

Question: And the MIC90 (Escherichia coli [9])?
Answer: > 16 µg/mL

Question: And the MIC50 (Escherichia coli [10])?
Answer: 1 µg/mL

Question: What about the MIC90 (Escherichia coli [10]) of the same compound?
Answer: 2 µg/mL

Question: What about the MIC50 (Klebsiella pneumoniae) of the same compound?
Answer: 4 µg/mL

Question: What about the MIC90 (Klebsiella pneumoniae) of the same compound?
Answer: > 16 µg/mL

Question: What about the MIC50 (Enterobacter cloacae) of the same compound?
Answer: 4 µg/mL

Question: And the MIC90 (Enterobacter cloacae)?
Answer: > 16 µg/mL

Question: And the MIC50 (Proteus mirabilis)?
Answer: 8 µg/mL

Question: And the MIC90 (Proteus mirabilis)?
Answer: > 16 µg/mL

Question: And the MIC50 (Citrobacter freundii)?
Answer: 0.5 µg/mL

Question: What about the MIC90 (Citrobacter freundii) of the same compound?
Answer: 4 µg/mL

Question: And the MIC50 (Streptococcus pneumoniae [11])?
Answer: 0.12 µg/mL

Question: What about the MIC90 (Streptococcus pneumoniae [11]) of the same compound?
Answer: 0.12 µg/mL

Question: What about the MIC50 (Streptococcus pneumoniae [12]) of the same compound?
Answer: 1 µg/mL

Question: And the MIC90 (Streptococcus pneumoniae [12])?
Answer: 2 µg/mL

Question: What about the MIC50 (Streptococcus pyogenes) of the same compound?
Answer: 0.12 µg/mL

Question: What about the MIC90 (Streptococcus pyogenes) of the same compound?
Answer: 0.12 µg/mL

Question: And the MIC (Streptococcus agalactiae)?
Answer: 0.12 µg/mL

Question: What about the MIC50 (Streptococcus agalactiae) of the same compound?
Answer: 0.12 µg/mL

Question: And the MIC90 (Streptococcus agalactiae)?
Answer: 0.25 µg/mL

Question: And the MIC50 (Streptococcus viridans)?
Answer: 0.12 µg/mL

Question: And the MIC90 (Streptococcus viridans)?
Answer: 0.25 µg/mL

Question: What about the MIC50 (Acinetobacter baumannii) of the same compound?
Answer: 4 µg/mL

Question: What about the MIC90 (Acinetobacter baumannii) of the same compound?
Answer: > 16 µg/mL

Question: What about the MIC50 (Pseudomonas aeruginosa) of the same compound?
Answer: 16 µg/mL

Question: What about the MIC90 (Pseudomonas aeruginosa) of the same compound?
Answer: > 16 µg/mL

Question: What about the MIC50 (Haemophilus influenzae) of the same compound?
Answer: 0.12 µg/mL

Question: What about the MIC90 (Haemophilus influenzae) of the same compound?
Answer: 4 µg/mL

Question: And the MIC (Neisseria gonorrhoeae [13])?
Answer: 0.25 µg/mL

Question: What about the MIC (Neisseria gonorrhoeae [14]) of the same compound?
Answer: 0.25 µg/mL

Question: What about the MIC (Neisseria gonorrhoeae [15]) of the same compound?
Answer: 0.25 µg/mL
